Test results published in ChEMBL document CHEMBL4665698, “Triple-Negative Breast Cancer Cells Exhibit Differential Sensitivity to Cardenolides from Calotropis gigantea” (J Nat Prod, 2020).
Calls of active or inactive are those of the source. No cut-off for these calls is given here.

How the values were obtained:
[1] = Inhibition of porcine cerebral cortex Na+/K+-ATPase after 15 mins by ADP-Glo reagent based assay; set-up: species or system Sus scrofa
[2] = Selectivity index, ratio of IC50 for human MDA-MB-231 cells to IC50 for human BT-549 cells; format: functional
Hs-578T = assay: Cytotoxicity against human Hs-578T cells assessed as reduction in cell viability after 48 hrs by SRB assay; format: functional, cell-based
Method in brief: (§1)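 Cells exposed to compounds for 48 h; growth inhibition and cytotoxicity read by sulforhodamine B staining. Concentration-response curves fit by four-parameter non-linear regression; IC50 is the concentration giving 50% reduction in cell density versus DMSO vehicle. Cells grown at 37 °C, 5% CO2 (Hs578T in DMEM with 10% FBS and 50 µg/mL gentamicin).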

MDA-MB-231 [3] = assay: Cytotoxicity against human MDA-MB-231 cells assessed as reduction in cell viability after 48 hrs by SRB assay; format: functional, cell-based; settings: MDA-MB-231, 48 h; method in brief: as §1
BT-549 [4] = assay: Cytotoxicity against human BT-549 cells assessed as reduction in cell viability after 48 hrs by SRB assay; format: functional, cell-based; settings: BT-549, 48 h; method in brief: as §1
[5] = Induction of intracellular Ca2+ concentration in human BT-549 cells at 150 nM after 2 hrs by Cal520-AM dye-based fluorescence assay relative to control; format: functional
Method in brief: (§2)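 BT-549 and MDA-MB-231 cells in 96-well optical plates at 60–80% confluency, loaded with 2.5 µM Cal-520 AM and 0.2% Pluronic F-127 for 30 min at 37 °C. Same field imaged at 4× at T0 and 2 h after 150 nM compound. Per-cell corrected total fluorescence normalized to T0; two-way ANOVA with Bonferroni test, n = 291–531 cells.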

BT-549 [6] = assay: Induction of intracellular Ca2+ concentration in human BT-549 cells at 150 to 500 nM after 3 hrs by Cal520-AM dye-based fluorescence assay; format: functional, cell-based; settings: dose nM 150-500, time 3.0 hrs
Method in brief: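 BT-549 cells on coverslips at 60–80% confluency, loaded with 2.5 µM Cal-520 AM plus 0.2% Pluronic F-127 for 30 min at 37 °C, then washed. Imaged at 20× at T0 and 3 h after 150 or 500 nM compound, multiple fields. Per-cell corrected total fluorescence normalized to T0, versus DMSO; two-way ANOVA with Dunnett's test, n = 102–242 cells.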

MDA-MB-231 [7] = assay: Induction of intracellular Ca2+ concentration in human MDA-MB-231 cells at 150 nM after 2 hrs by Cal520-AM dye-based fluorescence assay; format: functional, cell-based; method in brief: as §2
HCC1806 = assay: Cytotoxicity against human HCC1806 cells assessed as reduction in cell viability after 48 hrs by SRB assay; format: functional, cell-based; settings: HCC1806, 48 h; method in brief: as §1
HCC1937 = assay: Cytotoxicity against human HCC1937 cells assessed as reduction in cell viability after 48 hrs by SRB assay; format: functional, cell-based; settings: HCC1937, 48 h; method in brief: as §1
HCC70 = assay: Cytotoxicity against human HCC70 cells assessed as reduction in cell viability after 48 hrs by SRB assay; format: functional, cell-based; settings: HCC70, 48 h; method in brief: as §1
SUM185PE = assay: Cytotoxicity against human SUM185PE cells assessed as reduction in cell viability after 48 hrs by SRB assay; format: functional, cell-based
Method in brief: (§3)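 Cells grown at 37 °C in humidified 5% CO2 and exposed to compounds for 48 h. Antiproliferative and cytotoxic effects read by sulforhodamine B staining of cell density. Concentration-response curves fit by four-parameter non-linear regression. IC50 taken as the concentration giving 50% reduction in cell density relative to DMSO vehicle.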

MDA-MB-453 = assay: Cytotoxicity against human MDA-MB-453 cells assessed as reduction in cell viability after 48 hrs by SRB assay; format: functional, cell-based; settings: MDA-MB-453, 48 h; method in brief: as §3
CAL-51 = assay: Cytotoxicity against human CAL-51 cells assessed as reduction in cell viability after 48 hrs by SRB assay; format: functional, cell-based; settings: CAL-51, 48 h; method in brief: as §1
MDA-MB-468 = assay: Cytotoxicity against human MDA-MB-468 cells assessed as reduction in cell viability after 48 hrs by SRB assay; format: functional, cell-based; settings: MDA-MB-468, 48 h; method in brief: as §1

Question: What does the source list for `C[C@]12CC[C@H](O)C[C@@H]1CC[C@@H]1[C@@H]2CC[C@]2(C)[C@@H](C3=CC(=O)OC3)CC[C@]12O`?
Answer: EC50 [1]: 2100 nM; Ratio IC50 [2]: >8; IC50 (Hs-578T): 3600 nM; IC50 (MDA-MB-231 [3]): > 30000 nM; IC50 (BT-549 [4]): 3900 nM

Question: Which results are given for `C[C@H]1O[C@H]2O[C@@H]3C[C@@H]4CC[C@@H]5[C@H](CC[C@]6(C)[C@@H](C7=CC(=O)OC7)CC[C@]56O)[C@@]4(C=O)C[C@H]3O[C@@]2(O)[C@H](O)[C@@H]1O`?
Answer: EC50 [1]: 300 nM; Ratio IC50 [2]: 13; IC50 (Hs-578T): 120 nM; IC50 (MDA-MB-231 [3]): 630 nM; IC50 (BT-549 [4]): 49 nM

Question: For `C[C@H]1O[C@@H](O[C@@H]2C[C@@H]3CC[C@@H]4[C@H](CC[C@]5(C)[C@@H](C6=CC(=O)OC6)CC[C@]45O)[C@@]3(C=O)C[C@H]2O)[C@H](O)[C@H](O)[C@@H]1O`, which EC50 [1] is on record?
Answer: The EC50 was 2500 nM.

Question: And the “Ratio IC50” value [2]?
Answer: The value was 7.

Question: What about the IC50 (Hs-578T) of the same molecule?
Answer: Its IC50 is 3900 nM.

Question: And the IC50 (MDA-MB-231 [3])?
Answer: The IC50 was 10000 nM.

Question: What about the IC50 (BT-549 [4]) of the same molecule?
Answer: Its IC50 is 1400 nM.

Question: With `C[C@H]1O[C@@H](O[C@H]2CC[C@@]3(CO)[C@@H](CC[C@@H]4[C@@H]3CC[C@]3(C)[C@@H](C5=CC(=O)OC5)CC[C@]43O)C2)[C@H](O)[C@H](O)[C@@H]1O` as the molecule, how does the EC50 [1] read?
Answer: Its EC50 is 500 nM.

Question: And the “Ratio IC50” value [2]?
Answer: Its value is 10.

Question: What about the IC50 (Hs-578T) of the same molecule?
Answer: The IC50 was 380 nM.

Question: What about the IC50 (MDA-MB-231 [3]) of the same molecule?
Answer: The IC50 was 1250 nM.

Question: What about the IC50 (BT-549 [4]) of the same molecule?
Answer: Its IC50 is 121 nM.

Question: With `C[C@H]1O[C@@H](O[C@H]2CC[C@@]3(CO)[C@@H](CC[C@@H]4[C@@H]3CC[C@]3(C)[C@@H](C5=CC(=O)OC5)CC[C@]43O)C2)[C@H](O)[C@H](O)[C@@H]1O[C@@H]1O[C@H](CO)[C@@H](O)[C@H](O)[C@H]1O` as the molecule, how does the EC50 [1] read?
Answer: Its EC50 is 600 nM.

Question: And the “Ratio IC50” value [2]?
Answer: The value was 14.

Question: And the IC50 (Hs-578T)?
Answer: Its IC50 is 300 nM.

Question: And the IC50 (MDA-MB-231 [3])?
Answer: The IC50 was 980 nM.

Question: What about the IC50 (BT-549 [4]) of the same molecule?
Answer: The IC50 was 70 nM.

Question: For `C[C@@H]1C[C@H](O)[C@]2(O)O[C@@H]3C[C@@]4(C=O)[C@@H](CC[C@@H]5[C@@H]4CC[C@]4(C)[C@@H](C6=CC(=O)OC6)CC[C@]54O)C[C@H]3O[C@@H]2O1` [CALOTROPIN], which “fold change (FC)” value [5] is on record?
Answer: The value was 2.

Question: What about the EC50 [1] of the same molecule?
Answer: Its EC50 is 360 nM.

Question: And the “Ratio IC50” value [2]?
Answer: Its value is 15.

Question: And the IC50 (Hs-578T)?
Answer: Its IC50 is 60 nM.

Question: What about the Activity (BT-549 [6]) of the same molecule?
Answer: Its Activity is “Active”.

Question: And the Activity (MDA-MB-231 [7])?
Answer: Its Activity is “Active”.

Question: And the IC50 (MDA-MB-231 [3])?
Answer: The IC50 was 440 nM.

Question: And the IC50 (BT-549 [4])?
Answer: Its IC50 is 30 nM.

Question: Which EC50 [1] does the source give for `C[C@]12CC[C@H]3[C@@H](CC[C@H]4C[C@@H](O)CC[C@@]43CO)[C@@]1(O)CC[C@@H]2C1=CC(=O)OC1` [COROGLAUCIGENIN] here?
Answer: Its EC50 is 1100 nM.

Question: And the “Ratio IC50” value [2]?
Answer: Its value is 9.

Question: What about the IC50 (Hs-578T) of the same molecule?
Answer: Its IC50 is 1800 nM.

Question: And the IC50 (MDA-MB-231 [3])?
Answer: Its IC50 is 20000 nM.

Question: What about the IC50 (BT-549 [4]) of the same molecule?
Answer: Its IC50 is 2300 nM.

Question: Which EC50 [1] does the source give for `C[C@]12CC[C@H](O[C@@H]3O[C@H](CO)[C@@H](O)[C@H](O)[C@H]3O)C[C@@H]1CC[C@@H]1[C@@H]2CC[C@]2(C)[C@@H](C3=CC(=O)OC3)CC[C@]12O` [DESGLUCOUZARIN] here?
Answer: Its EC50 is 1100 nM.

Question: And the “Ratio IC50” value [2]?
Answer: Its value is 6.

Question: And the IC50 (Hs-578T)?
Answer: Its IC50 is 1570 nM.

Question: And the IC50 (MDA-MB-231 [3])?
Answer: The IC50 was 10000 nM.

Question: What about the IC50 (BT-549 [4]) of the same molecule?
Answer: Its IC50 is 1800 nM.

Question: What does the source list for `C[C@H]1O[C@@H](O[C@H]2[C@@H](O)C[C@H](O[C@H]3[C@@H](O)C[C@H](O[C@H]4CC[C@@]5(C)[C@H](CC[C@@H]6[C@@H]5C[C@@H](O)[C@]5(C)[C@@H](C7=CC(=O)OC7)CC[C@]65O)C4)O[C@@H]3C)O[C@@H]2C)C[C@H](O)[C@@H]1O` [DIGOXIN]?
Answer: IC50 (HCC1806): 280 nM; IC50 (HCC1937): 550 nM; IC50 (HCC70): 640 nM; IC50 (SUM185PE): 280 nM; IC50 (Hs-578T): 69 nM; IC50 (MDA-MB-453): 230 nM; IC50 (CAL-51): 130 nM; IC50 (MDA-MB-468): 230 nM; IC50 (MDA-MB-231 [3]): 480 nM; IC50 (BT-549 [4]): 51 nM

Question: Which results are given for `C[C@@H]1C[C@@]2(N=CCS2)[C@]2(O)O[C@@H]3C[C@@]4(C=O)[C@@H](CC[C@@H]5[C@@H]4CC[C@]4(C)[C@@H](C6=CC(=O)OC6)CC[C@]54O)C[C@H]3O[C@@H]2O1` [USCHARIN]?
Answer: EC50 [1]: 910 nM; Ratio IC50 [2]: 7; IC50 (Hs-578T): 34 nM; IC50 (MDA-MB-231 [3]): 102 nM; IC50 (BT-549 [4]): 14.6 nM
